STAT3 act = increases IL-6 driven STAT3 reporter signal; U3A cells, IL-6 STAT3-luciferase reporter, luminescence; 100% = signal with IL-6 EC80 alone; activation (% of control), % at 5.6 µM; hit rate 0.91% among 190,000;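 active = activation above the screen-wide mean of compound activation plus 3 SD, cut at about 130% in these data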;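 note: 0% = background luminescence of wells with medium and substrate only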
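Material: human U3A cells carrying STAT3-luciferase construct. Measured by: reporter luminescence signal. Timing: compound 1 h, then IL-6 6 h at 37 °C.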
HSP90 refold inh = inhibitors of HSP90 luciferase refolding in rabbit reticulocyte lysate. AID 1789. hit rate 0.91% among 290,000. luciferase refolding luminescence, 3 h. inhibition, % at 5.6 µM;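 active = inhibition above the screen-wide mean plus 3 SD, computed separately per campaign, cut at about 16% in these data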;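 note: 0% = DMSO wells and 100% = 60 µM geldanamycin wells; inhibitors lower the luminescence because luciferase stays unfolded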
PPC-1+TRAIL kill = PPC-1 cancer cell killing with TRAIL present; PPC-1 cells + TRAIL, ATPLite viability luminescence; hit rate 0.41% among 220,000; cell killing (% activity), % at 4 µM or 5 µM;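 active = cell killing above 50% in the first pass at 4 µM, then a duplicate retest at 5 µM averaging 50% or more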;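 note: plate controls were cells with TRAIL plus DMSO for no effect and medium-only wells lacking cells for full effect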
C8 TRAIL sens = sensitizes caspase-8 expressing cells to TRAIL | NB7+C8 cells + TRAIL, ATPlite viability luminescence | inhibition (viability loss, TRAIL sensitization), % at 10 µM | hit rate 1% among 360,000;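 active = compounds causing at least 50% loss of cell viability in the single-dose screen, relative to plate controls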
STAT1 blocker = reduces IFN-gamma driven STAT1 reporter signal. NIH 3T3 STAT1-luciferase reporter, luminescence. inhibition, % at 5.5 µM. hit rate 0.35% among 200,000;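 active = inhibition above a set limit, the mean inhibition across all tested compounds plus 3 SD, cut at about 34% in these data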;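 note: 0% = IFN-gamma with DMSO and 100% = IFN-gamma with 300 µM nifuroxazide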
STAT3 blocker = STAT3 signaling inhibition | U3A cells, IL-6 STAT3-luciferase reporter, luminescence; host cell line lacks STAT1 | inhibition, % at 5.5 µM | hit rate 0.89% among 190,000;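 active = inhibition above the mean inhibition across all screened compounds plus 3 SD, cut at about 44% in these data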;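 note: 0% = DMSO only wells and 100% = 100 µM nifuroxazide control wells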
HSP90 confirm = HSP90 inhibition, confirmation assay; inhibition, % at 5.9 µM; rabbit reticulocyte lysate, luciferase refolding luminescence, 3 h; hit rate 64% among 2,300; shares compounds with HSP90 refold inh; AID 1846; in the data active = inhibition above about 18%;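 note: 0% = vehicle wells and 100% = reference inhibitor wells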
luciferase ctr = blocks native firefly luciferase in HSP90 counter-screen; purified native firefly luciferase, luminescence; shares compounds with HSP90 refold inh; hit rate 48% among 2,300; inhibition, % at 5.9 µM; AID 1847;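 active = inhibition above the mean inhibition of all tested sample wells plus 3 SD, cut at about 10% in these data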;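 note: 0% = DMSO with luciferase and 100% = wells lacking luciferase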
Numbers without * were called inactive. This is a sample that favours compounds with a hit; in the whole collection about 2.3% have one here.

Results for COc1cc2cc(CN(C(=O)NC3CCCCC3)C3CCCC3)c(=O)[nH]c2cc1OC ?
STAT3 act: 108; HSP90 refold inh: 22*; PPC-1+TRAIL kill: -2; C8 TRAIL sens: -22; STAT1 blocker: -7; STAT3 blocker: -6; HSP90 confirm: -4; luciferase ctr: -8

What do the screens show for `Cc1cc(C(=O)COC(=O)c2ccc3c(c2)OCO3)c(C)n1CC1CCCO1` (centres undefined)?
STAT3 act: 77; HSP90 refold inh: 29*; PPC-1+TRAIL kill: 32; C8 TRAIL sens: 1; STAT1 blocker: 8; STAT3 blocker: 30; HSP90 confirm: 49*; luciferase ctr: 54*

How did Cc1ccc(N2Cc3ccccc3C2=O)cc1 do in these assays?
HSP90 refold inh: 31*; C8 TRAIL sens: 58*; HSP90 confirm: 37*; luciferase ctr: 28*

How did CC(C)(C)NC(=O)Nc1ccc(Cn2cc(C(F)(F)F)ccc2=O)cc1 do in these assays?
STAT3 act: 106; HSP90 refold inh: 0; PPC-1+TRAIL kill: -6; C8 TRAIL sens: -6; STAT1 blocker: 12; STAT3 blocker: 2

What do the screens show for `Cc1ccc(OCC(=O)Nc2ccc(S(=O)(=O)N3CCOCC3)cc2)c(C)c1`?
HSP90 refold inh: 20*; C8 TRAIL sens: 15; HSP90 confirm: 7; luciferase ctr: 2

How did O=C(CSc1nc2ccccc2c(=O)n1NC(=O)Cc1ccccc1)NCc1ccccc1 do in these assays?
STAT3 act: 105; HSP90 refold inh: 7; PPC-1+TRAIL kill: 4; C8 TRAIL sens: -5; STAT1 blocker: 3; STAT3 blocker: -2

What do the screens show for `O=C(Nc1ccccc1)c1cccc(C(=O)Nc2ccccc2)n1`?
HSP90 refold inh: -1; C8 TRAIL sens: -26

How did COc1ccc(CN2CCN(S(=O)(=O)c3ccc(NC(C)=O)cc3)CC2)cc1 do in these assays?
HSP90 refold inh: 24*; PPC-1+TRAIL kill: 31; C8 TRAIL sens: -20; HSP90 confirm: -1; luciferase ctr: -2

What do the screens show for `CCc1nc2ccc(C(=O)O)cc2nc1CC`?
STAT3 act: 69; HSP90 refold inh: 75*; PPC-1+TRAIL kill: -4; C8 TRAIL sens: -9; STAT1 blocker: -2; STAT3 blocker: 37; HSP90 confirm: 63*; luciferase ctr: 51*

What do the screens show for `CCOC(=O)c1cnc2ccccc2c1Nc1cccc(C(=O)O)c1`?
STAT3 act: 101; HSP90 refold inh: -2; PPC-1+TRAIL kill: 5; C8 TRAIL sens: 5; STAT1 blocker: 1; STAT3 blocker: 4

How did O=C(N/N=C/c1cccc(O)c1)c1ccc2c(c1)OCCO2 do in these assays?
HSP90 refold inh: 48*; C8 TRAIL sens: 89*; HSP90 confirm: 59*; luciferase ctr: 39*

What do the screens show for `O=[N+]([O-])c1ccc(S(=O)(=O)N2CCN=C2SCc2ccc(F)cc2)cc1`?
HSP90 refold inh: 35*; C8 TRAIL sens: -5; HSP90 confirm: 70*; luciferase ctr: -4

Results for COc1ccc(C(=O)Nn2c(SCC(=O)NCC3CCCO3)nc3ccccc3c2=O)cc1 (centres undefined) ?
STAT3 act: 34; HSP90 refold inh: 63*; PPC-1+TRAIL kill: 47; C8 TRAIL sens: 46; STAT1 blocker: 47*; STAT3 blocker: 77*; HSP90 confirm: 78*; luciferase ctr: 72*

Results for CCCCN(CC)CCCNC(=O)Cn1nc(Cc2cccnc2)c2ccccc2c1=O ?
STAT3 act: 107; HSP90 refold inh: -2; PPC-1+TRAIL kill: 1; C8 TRAIL sens: 9; STAT1 blocker: -10; STAT3 blocker: -10

What do the screens show for `O=C(CCNS(=O)(=O)c1ccc2c(c1)CCC(=O)N2)NCc1ccc2c(c1)OCO2`?
STAT3 act: 96; HSP90 refold inh: -4; PPC-1+TRAIL kill: 4; C8 TRAIL sens: 4; STAT1 blocker: -2; STAT3 blocker: 10

How did CCOc1cccc(C2/C(=C(/O)c3ccc4c(c3)CC(C)O4)C(=O)C(=O)N2CCN2CCOCC2)c1 (centres undefined) do in these assays?
HSP90 refold inh: 1; C8 TRAIL sens: -16
